Experimental data taken from ChEMBL document CHEMBL1136016, “Synthesis, biological activity, and molecular modeling investigation of new pyrazolo[4,3-e]-1,2,4-triazolo[1,5-c]pyrimidine derivatives as human A(3) adenosine receptor antagonists” (J Med Chem, 2002).

Legend:
Adenosine receptor A3 [1] = target: T1, Adenosine receptor A3 (Homo sapiens, UniProt P0DMS8); test: Displacement of […] from human Adenosine A3 receptor expressed in CHO cells; format: cell-based
T1 sequence (P0DMS8 whole entry): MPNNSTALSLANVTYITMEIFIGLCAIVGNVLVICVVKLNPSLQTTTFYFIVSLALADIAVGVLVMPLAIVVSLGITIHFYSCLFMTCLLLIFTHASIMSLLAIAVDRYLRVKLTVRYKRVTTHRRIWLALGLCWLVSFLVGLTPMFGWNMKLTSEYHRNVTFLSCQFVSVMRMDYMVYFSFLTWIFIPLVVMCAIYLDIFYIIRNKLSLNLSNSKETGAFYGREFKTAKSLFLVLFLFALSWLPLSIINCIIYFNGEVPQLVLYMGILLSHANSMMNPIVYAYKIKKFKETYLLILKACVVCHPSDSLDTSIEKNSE
Summary of the method: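 Membranes of CHO cells stably expressing human A3 receptor (50 µg protein/assay), incubated in duplicate with 1 nM [3H]MRE3008-F20 in 50 mM Tris HCl, 10 mM MgCl2 (pH 7.4) and six to eight ligand concentrations, 120 min at 4 °C. Nonspecific binding was set with 1 µM MRE3008-F20. Separation was by GF/B filtration and scintillation counting; n = 3-6.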

Adenosine receptor A2a [2] = target: T2, Adenosine receptor A2a (Homo sapiens, UniProt P29274); test: Displacement of [3H]SCH-58261 from human Adenosine A2A receptor expressed in CHO cells; format: cell-based
Summary of the method: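 Membranes from CHO cells expressing the human receptor (50 µg protein) with [3H]SCH58261 and six to eight competitor concentrations. Incubated 60 min at 25 °C. Nonspecific binding was set with NECA.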

[3] = target: Adenosine receptors; A2b & A3 (Homo sapiens) (UniProt P29275+P0DMS8); test: Selectivity ratio (h2B/hA3); format: protein assay
[4] = target: Adenosine receptors; A1 & A3 (Homo sapiens) (UniProt P30542+P0DMS8); test: Selectivity ratio (hA1/hA3); format: protein assay
Adenosine receptor A2b [5] = target: T3, Adenosine receptor A2b (Homo sapiens, UniProt P29275); test: Displacement of [3H]DPCPX binding at human Adenosine A2B receptor expressed in HEK293 cells; format: cell-based
T3 sequence (P29275 whole entry): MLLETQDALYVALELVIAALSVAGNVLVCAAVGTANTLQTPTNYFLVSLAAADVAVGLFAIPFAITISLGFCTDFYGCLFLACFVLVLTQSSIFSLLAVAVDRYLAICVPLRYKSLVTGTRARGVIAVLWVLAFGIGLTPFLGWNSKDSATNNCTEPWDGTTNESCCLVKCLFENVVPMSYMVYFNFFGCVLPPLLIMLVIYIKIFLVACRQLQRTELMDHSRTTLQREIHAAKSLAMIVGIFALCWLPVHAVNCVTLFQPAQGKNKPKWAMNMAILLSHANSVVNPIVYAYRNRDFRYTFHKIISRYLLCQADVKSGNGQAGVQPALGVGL
Summary of the method: (§1)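 Membranes from HEK-293 cells with human recombinant A2B receptor. Incubation 60 min at 25 °C in 50 mM Tris HCl, 10 mM MgCl2, 1 mM EDTA, 0.1 mM benzamidine, pH 7.4, with 2 IU/mL adenosine deaminase and 40 nM [3H]DPCPX. At least six to eight test concentrations. Nonspecific binding defined with NECA. n = 3-6.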

Adenosine receptor A1 [6] = target: T4, Adenosine receptor A1 (Homo sapiens, UniProt P30542); test: Displacement of [3H]DPCPX from human Adenosine A1 receptor expressed in CHO cells; format: cell-based
T4 sequence (P30542 whole entry): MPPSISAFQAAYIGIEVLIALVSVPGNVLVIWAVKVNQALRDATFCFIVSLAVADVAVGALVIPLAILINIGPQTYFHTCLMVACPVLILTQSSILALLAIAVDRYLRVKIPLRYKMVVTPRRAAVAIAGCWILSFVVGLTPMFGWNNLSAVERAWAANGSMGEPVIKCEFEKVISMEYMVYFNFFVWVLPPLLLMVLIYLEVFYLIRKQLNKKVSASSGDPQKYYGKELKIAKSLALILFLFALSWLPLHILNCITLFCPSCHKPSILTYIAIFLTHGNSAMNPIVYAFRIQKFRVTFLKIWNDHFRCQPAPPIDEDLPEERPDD
Summary of the method: (§2)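 Human recombinant A1 receptor in CHO cell membranes, resuspended in 50 mM Tris HCl pH 7.4. Displacement run 120 min at 25 °C with 1 nM [3H]DPCPX, 50 µg protein per assay, and at least six to eight test concentrations. Nonspecific binding defined with CHA. Bound and free separated on glass-fiber filters; filter radioactivity counted. n = 3-6.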

Adenosine receptor A2b [7] = target: T3, Adenosine receptor A2b; test: Displacement of [3H]DPCPX from human Adenosine A2B receptor expressed in HEK293 cells; range 140-186; format: cell-based; summary of the method: as §1
Adenosine receptor A2a [8] = target: T2, Adenosine receptor A2a; test: Displacement of [3H]SCH-58261 from human Adenosine A2A receptor expressed in HEK293 cells; range 34-50; format: cell-based
Adenosine receptor A3 [9] = target: T1, Adenosine receptor A3; test: biochemical
Adenosine receptor A1 [10] = target: T4, Adenosine receptor A1; test: Displacement of [3H]DPCPX from human Adenosine A1 receptor expressed in CHO cells; range 294-480; format: cell-based
Adenosine receptor A1 [11] = target: T4, Adenosine receptor A1; test: Displacement of [3H]DPCPX from human Adenosine A1 receptor expressed in CHO cells; range 552-676; format: cell-based
Summary of the method: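 Competition binding on membranes of CHO cells stably expressing human A1 receptor, resuspended in 50 mM Tris HCl pH 7.4. Incubation 120 min at 25 °C with 1 nM [3H]DPCPX, 50 µg protein per assay and at least six to eight test concentrations. CHA defined nonspecific binding. Bound ligand separated on glass-fibre filters and counted; n = 3-6.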

Adenosine receptor A2b [12] = target: T3, Adenosine receptor A2b; test: Displacement of [3H]DPCPX from human Adenosine A2B receptor expressed in HEK293 cells; range 25-40; format: cell-based
Summary of the method: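 HEK-293 membranes expressing the human receptor were incubated 60 min at 25 °C. Six to eight test concentrations were used. Nonspecific binding was set with NECA. n = 3-6.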

Adenosine receptor A3 [13] = target: T1, Adenosine receptor A3; test: Displacement of [3H]MRE3008-F20 from human Adenosine A3 receptor expressed in HEK cells; range 2.0-3.1; format: cell-based, HEK293
Adenosine receptor A2a [14] = target: T2, Adenosine receptor A2a; test: Displacement of [3H]SCH-58261 from human Adenosine A2A receptor expressed in HEK293 cells; range 362-445; format: cell-based
Adenosine receptor A1 [15] = target: T4, Adenosine receptor A1; test: Displacement of [3H]DPCPX from human Adenosine A1 receptor expressed in CHO cells; range 222-400; format: cell-based; summary of the method: as §2
Adenosine receptor A2a [16] = target: T2, Adenosine receptor A2a; test: Displacement of [3H]SCH-58261 from human Adenosine A2A receptor expressed in HEK293 cells; […]; format: cell-based
Adenosine receptor A3 [17] = target: T1, Adenosine receptor A3; test: Displacement of [3H]MRE3008-F20 binding at human Adenosine A3 receptor expressed in HEK cells; range 0.82-1.02; format: cell-based, HEK293
Adenosine receptor A2b [18] = target: T3, Adenosine receptor A2b; test: Displacement of [3H]DPCPX from human Adenosine A2B receptor expressed in HEK293 cells; range 88-165; format: cell-based; summary of the method: as §1

T2 sequence (P29274 whole entry): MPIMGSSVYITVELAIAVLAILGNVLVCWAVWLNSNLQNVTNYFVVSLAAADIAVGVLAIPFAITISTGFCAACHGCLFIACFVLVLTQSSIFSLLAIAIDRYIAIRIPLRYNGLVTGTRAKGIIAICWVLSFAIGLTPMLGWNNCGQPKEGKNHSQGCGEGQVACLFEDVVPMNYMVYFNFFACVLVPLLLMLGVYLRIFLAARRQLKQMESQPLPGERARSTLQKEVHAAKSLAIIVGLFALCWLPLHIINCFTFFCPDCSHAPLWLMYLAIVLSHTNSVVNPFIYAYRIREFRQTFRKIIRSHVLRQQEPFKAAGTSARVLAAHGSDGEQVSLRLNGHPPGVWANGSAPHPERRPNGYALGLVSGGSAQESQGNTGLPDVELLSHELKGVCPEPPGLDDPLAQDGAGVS

| Ratio [3] | Ratio [4] | Compound | other results |
| --- | --- | --- | --- |
| 348 | 1740 | CCn1cc2c(nc(NC(=O)Nc3ccc([N+](=O)[O-])cc3)n3nc(-c4ccco4)nc23)n1 | Ki (Adenosine receptor A3 [1]): 0.65 nM; Ki (Adenosine receptor A2a [2]): 614 nM; Ki (Adenosine receptor A2b [5]): 226 nM; Ki (Adenosine receptor A1 [6]): 1130 nM |
| 555 | 1300 | CCCn1cc2c(nc(NC(=O)Nc3ccc(F)cc3)n3nc(-c4ccco4)nc23)n1 | Ki (Adenosine receptor A2b [7]): 161 nM; Ki (Adenosine receptor A2a [8]): 42 nM; Ki (Adenosine receptor A3 [9]): 0.29 nM; Ki (Adenosine receptor A1 [10]): 376 nM |
| 377 | 1500 | CCCn1cc2c(nc(NC(=O)Nc3ccc([N+](=O)[O-])cc3)n3nc(-c4ccco4)nc23)n1 | Ki (Adenosine receptor A3 [1]): 0.81 nM; Ki (Adenosine receptor A2a [2]): 1110 nM; Ki (Adenosine receptor A2b [5]): 305 nM; Ki (Adenosine receptor A1 [6]): 1210 nM |
| 116 | 408 | CCCCn1cc2c(nc(NC(=O)Nc3cccc(Cl)c3)n3nc(-c4ccco4)nc23)n1 | – |
| 946 | 925 | CCCCn1cc2c(nc(NC(=O)Nc3ccc(OC)cc3)n3nc(-c4ccco4)nc23)n1 | – |
| 12 | 244 | CCCn1cc2c(nc(NC(=O)Nc3ccc(Cl)c(Cl)c3)n3nc(-c4ccco4)nc23)n1 | Ki (Adenosine receptor A1 [11]): 611 nM; Ki (Adenosine receptor A2b [12]): 31 nM; Ki (Adenosine receptor A3 [13]): 2.5 nM; Ki (Adenosine receptor A2a [14]): 401 nM |
| 408 | 1710 | CCn1cc2c(nc(NC(=O)Nc3ccc(OC)cc3)n3nc(-c4ccco4)nc23)n1 | – |
| 133 | 330 | CCCCn1cc2c(nc(NC(=O)Nc3ccc(Br)cc3)n3nc(-c4ccco4)nc23)n1 | Ki (Adenosine receptor A1 [15]): 300 nM; Ki (Adenosine receptor A2a [16]): 66 nM; Ki (Adenosine receptor A3 [17]): 0.91 nM; Ki (Adenosine receptor A2b [18]): 121 nM |
| 158 | 43 | COc1ccc(NC(=O)Nc2nc3ccc(Cl)cc3c3nc(-c4ccco4)nn23)cc1 | – |
| 93.7 | 155 | CCn1cc2c(nc(NC(=O)Nc3cccc(Cl)c3)n3nc(-c4ccco4)nc23)n1 | – |
